{"source": "paper PMC4479701", "about": "(mBio, 2015)", "key": {"[1]": {"tested_on": "C. neoformans cells", "experiment": "In vitro passages, development of resistance", "format": "cell-based", "details": "15 days of in vitro passages (120 generations), 10^6 cells/ml; data not shown"}, "[2]": {"experiment": "In vivo toxicity, blood work", "set-up": "species or system mouse (CBA/J)", "outline": "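Female CBA/J mice, 4 weeks old: five received 1.2 mg/kg/day test compound for 60 days, and three controls received a daily solvent injection. On day 60, blood was collected into one K2EDTA tube and one plain tube allowed to clot.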"}, "[3]": {"tested_on": "S. cerevisiae RYO0622 strain", "experiment": "IC100 prescreening", "format": "cell-based, Saccharomyces cerevisiae", "details": "solid SC medium, 2 days, 30°C", "outline": "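S. cerevisiae RYO0622 cells (20 µl at OD600 10−4) spotted on solid SC medium alone, with DMSO, or with test compound at 67, 133, 266, 533 and 1,066 µg/ml in a 48-well plate. Incubation 2 days at 30°C in the dark. IC100 taken as the concentration giving 100% growth inhibition.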"}, "[4]": {"tested_on": "Cryptococcus neoformans", "experiment": "In vitro susceptibility testing", "format": "cell-based"}, "[5]": {"tested_on": "C. neoformans", "experiment": "Mouse model of cryptococcosis, intranasal infection", "format": "in vivo, mouse (CBA/J)", "details": "1.2 mg/kg/day i.p.", "outline": "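Mice (10 per group) were infected by nasal inoculation of 20 µl containing 5 × 10^5 C. neoformans. Test compound was given i.p. at 1.2 mg/kg/day in 100 µl PBS with 0.4% DMSO, starting 2 h after inoculation. Survival followed up to 60 days. Organs of survivors were homogenized in 10 ml PBS, diluted serially 1:10, plated on YPD, and incubated at 30°C for 72 h for CFU.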"}, "[6]": {"tested_on": "GlcCer synthesis in J774.16 cells", "experiment": "Labeling of mammalian cells with [3H]palmitate, TLC of GlcCer", "format": "cell-based, murine", "details": "[3H]palmitate labeling, 6 h", "outline": "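J774.16 macrophages (5 × 10^6 cells/ml) adhered for 14 h in six-well plates. They were exposed for 4 h to test compound at the concentrations used for the fungal labeling, then given 30 µCi/ml [3H]palmitic acid for a further 2 h.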"}, "[7]": {"experiment": "Pharmacokinetics of BHBM in mice", "format": "in vivo, mouse (C3H/HeN)", "details": "for half-life: C3H/HeN, mouse, plasma, ip, IS/IN mice", "outline": "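Test compound was dissolved at 10 mg/ml (stock) in cremophor-ethanol 1:1 and diluted in PBS to 200 or 400 µg/ml. C3H/HeN mice (n = 3), either healthy or immunocompromised and P. murina-infected, received 0.8 or 1.6 mg/kg i.v. (tail vein) or i.p. in 100 µl. Blood was taken into K2EDTA predose and at 0.5, 1, 2, 4, 8, 12 and 24 h, and plasma stored at −80°C. t1/2 = 0.693/λz.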"}, "[8]": {"tested_on": "Paecilomyces variotii", "experiment": "In vitro susceptibility testing", "format": "cell-based", "details": "QC FTL strains", "outline": "(§1)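 Inoculum prepared per CLSI M27-A3. Plates incubated at 37°C with 5% CO2 for 24 to 96 h. MIC was the lowest concentration inhibiting 50% of growth versus the drug-free control. Minimum fungicidal concentration was also measured: serial dilutions from wells were plated on YPD agar, and MFC was the lowest concentration yielding three or fewer colonies (99% of inoculum killed).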"}, "[9]": {"tested_on": "Pneumocystis murina", "experiment": "In vitro testing against Pneumocystis, inhibition of ATP", "format": "cell-based", "details": "read-out: IC50 (percentage inhibition of ATP)"}, "[10]": {"tested_on": "Candida glabrata", "experiment": "In vitro susceptibility testing", "format": "cell-based", "details": "FTL strains (10)", "outline": "as §1"}, "[11]": {"tested_on": "C. neoformans cells", "experiment": "In vitro killing assay", "format": "cell-based", "outline": "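An overnight C. neoformans culture was washed in PBS and resuspended in HEPES-buffered YNB, pH 7.4. 2 × 10^4 cells were exposed to 1, 2 or 4 µg/ml test compound in 10 ml (0.4% DMSO final), at 37°C, 5% CO2, on a rotary shaker at 200 rpm. Aliquots taken at time points were diluted, plated on YPD, incubated 72 h at 30°C, and CFU counted.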"}, "[12]": {"tested_on": "C. albicans, Candida parapsilosis, Paecilomyces variotii", "experiment": "MIC, poor activity", "format": "cell-based", "outline": "as §1"}, "[13]": {"tested_on": "C. neoformans", "experiment": "Synergism assay", "format": "cell-based"}, "[14]": {"tested_on": "Candida krusei", "experiment": "In vitro susceptibility testing", "format": "cell-based", "outline": "as §1"}, "[15]": {"tested_on": "Candida spp.", "experiment": "In vitro susceptibility", "format": "cell-based", "details": "most Candida spp. examined", "outline": "as §1"}, "[16]": {"tested_on": "Pneumocystis jirovecii", "experiment": "In vitro testing against Pneumocystis, inhibition of ATP", "format": "cell-based", "details": "read-out: IC50 (percentage inhibition of ATP)"}, "[17]": {"tested_on": "S. cerevisiae deletion mutants", "format": "cell-based, Saccharomyces cerevisiae"}, "[18]": {"tested_on": "Bone marrow-derived macrophages", "format": "cell-based"}, "[19]": {"tested_on": "Candida albicans", "experiment": "In vitro susceptibility testing", "format": "cell-based", "outline": "as §1"}, "[20]": {"tested_on": "Coccidioides spp.", "format": "cell-based"}, "[21]": {"tested_on": "P. murina", "experiment": "Murine pneumocystosis, corticosteroid-immunosuppressed", "format": "in vivo, mouse (C3H/HeN)", "outline": "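Corticosteroid-immunosuppressed mice were infected with P. murina by cohousing with seed mice for 2 weeks. […] Treatment lasted 13 days. Lung homogenate slides were stained with Diff-Quik for trophic forms and cresyl echt violet for asci.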"}, "[22]": {"tested_on": "intracellular C. neoformans", "experiment": "Intracellular effect in J774.16 macrophages", "format": "cell-based", "details": "0.25, 1 or 4 µg/ml; dose dependent, 12 and 24 h", "outline": "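J774.16 macrophages were co-incubated 1:1 with C. neoformans for 2 h, with complement and anti-capsular MAb 18B7 as opsonins. Wells were washed to remove extracellular yeast, then fresh DMEM with varying test compound concentrations was added, at 37°C, 5% CO2. Macrophages were lysed and plated for intracellular CFU.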"}}, "note": "Where “and” joins values, the source holds several entries; their conditions need not be identical. Equal entries are not always repeated. Where two headings read alike, the source gives them in different places.", "data": [{"smiles": "Cc1ccccc1C(=O)NN=Cc1ccc(O)c(Br)c1", "note": "[BHBM, N′-(3-bromo-4-hydroxybenzylidene)-2-methylbenzohydrazide]", "values": [{"measurement": "development of resistance", "setting": "[1]", "value": "did not develop resistance"}, {"measurement": "all other blood parameters for liver and kidney function", "setting": "[2]; after 60 days of treatment", "value": "normal"}, {"measurement": "liver aspartate aminotransferase (AST)", "setting": "[2]; after 60 days of treatment, 1.2 mg/kg/day, untreated 50 ± 9", "value": "125 ± 75", "unit": "U/liter"}, {"measurement": "tolerability in animals", "setting": "[2]; mouse, in vivo", "value": "well tolerated"}, {"measurement": "100% inhibitory concentration (IC100)", "setting": "[3]", "value": 133, "unit": "µg/mL"}, {"measurement": "MIC range", "setting": "[4]", "value": "0.5−2 µg/ml and 1−2 µg/ml"}, {"measurement": "MIC range", "setting": "[4]; FTL strains (13)", "value": "0.25−8 µg/ml"}, {"measurement": "brain tissue burden (CFU)", "setting": "[5]", "value": "eradication of fungal cells"}, {"measurement": "lung tissue burden (CFU)", "setting": "[5]", "value": "decrease of fungal load"}, {"measurement": "mice surviving C. neoformans infection", "setting": "[5]; up to 60 days, 10 mice per group", "value": 90, "unit": "%"}, {"measurement": "synthesis of mammalian GlcCer or other sphingolipids", "setting": "[6]", "value": "no significant changes"}, {"measurement": "half-life", "setting": "[7]; 0.8 mg/kg, T1/2, IP 0.8 mg/kg (low dose)", "value": 47.4, "unit": "min"}, {"measurement": "half-life", "setting": "[7]; 1.6 mg/kg, T1/2, IP 1.6 mg/kg (high dose)", "value": 50.4, "unit": "min"}, {"measurement": "distribution to brain tissue", "setting": "[7]; upon administration, data not shown", "value": "readily found in brain tissue"}, {"measurement": "MIC range", "setting": "[8]", "value": ">16", "unit": "mg/L"}, {"measurement": "IC50", "setting": "[9]; 24 h", "value": 1.02, "unit": "mg/L"}, {"measurement": "IC50", "setting": "[9]; 48 h", "value": "< 0.01", "unit": "mg/L"}, {"measurement": "IC50", "setting": "[9]; 72 h", "value": "< 0.01", "unit": "mg/L"}, {"measurement": "IC50", "setting": "[9]; 96 h", "value": 2.02, "unit": "mg/L"}, {"measurement": "MIC range", "setting": "[10]", "value": "0.125−2 µg/ml"}, {"measurement": "incubation required to kill about 50% of the cells", "setting": "[11]", "value": "at least 72 h"}, {"measurement": "type of killing", "setting": "[11]; time-kill assay, 37°C, 5% CO2, pH 7.4", "value": "concentration-dependent killing"}, {"measurement": "MIC", "setting": "[12]", "value": "> 32", "unit": "mg/L"}, {"measurement": "interaction category", "setting": "[13]; combined with caspofungin", "value": "additive (additive effect, FIC = 1)"}, {"measurement": "interaction category", "setting": "[13]; combined with fluconazole", "value": "highly synergistic"}, {"measurement": "interaction category", "setting": "[13]; combined with tunicamycin", "value": "synergistic (synergistic effect, FIC < 1)"}, {"measurement": "MIC range", "setting": "[14]; ATCC 6258 (MDPL strain)", "value": 16, "unit": "mg/L"}, {"measurement": "MIC range", "setting": "[14]; MDPL strain (1)", "value": 32, "unit": "mg/L"}, {"measurement": "MIC range", "setting": "[14]; QC FTL strains", "value": 8, "unit": "mg/L"}, {"measurement": "in vitro susceptibility", "setting": "[15]", "value": "resistant"}, {"measurement": "IC50", "setting": "[16]; 24 h", "value": 0.912, "unit": "mg/L"}, {"measurement": "IC50", "setting": "[16]; 48 h", "value": 0.159, "unit": "mg/L"}, {"measurement": "IC50", "setting": "[16]; 72 h", "value": 0.074, "unit": "mg/L"}, {"measurement": "IC50", "setting": "[16]; 96 h", "value": 0.072, "unit": "mg/L"}, {"measurement": "resistance of Δsla2 mutant", "setting": "[17]", "value": "not resistant"}, {"measurement": "growth of Δapl5, Δcos111, Δmkk1, Δste2 mutants compared with parent strain", "setting": "[17]; BHBM in the range of 11 to 92 µg/ml, 24 h, 30°C", "value": "increased resistance"}, {"measurement": "mammalian GlcCer level", "setting": "[18]", "value": "did not significantly affect"}, {"measurement": "MIC range", "setting": "[19]; FTL strains (3)", "value": ">32", "unit": "mg/L"}, {"measurement": "MIC range", "setting": "[19]; MDPL strains (5)", "value": ">32", "unit": "mg/L"}, {"measurement": "MIC range", "setting": "[20]", "value": "8 to 16", "unit": "mg/L"}, {"measurement": "number of asci or nuclei in lung homogenates", "setting": "[21]; 13 days of treatment, versus vehicle-treated negative control", "value": "No significant differences"}, {"measurement": "survival", "setting": "[21]; BHBM 3.2 mg/kg/day i.p., 13 days, versus untreated", "value": "survived significantly longer"}, {"measurement": "intracellular replication of C. neoformans inside macrophages (CFU)", "setting": "[22]", "value": "significantly decreased"}]}]}
